In the library only some 2.1% were active in any assay of this set; here they are far more common.
CCR6 antag: CCR6 (human) receptor antagonism. inhibition, % at 20 µM. P51684. actives 0.49% (n = 340,000). CHO-K1 CCR6 PathHunter beta-arrestin, luminescence, CCL20-stimulated;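 active means compounds whose inhibition of the agonist-driven luminescence signal at 20 µM reaches about 50%, limit read from the data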;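 further: cells stimulated with CCL20 at 14 nM final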
m5-HT2A agonist: mouse HTR2A agonism via beta-arrestin recruitment; actives 0.66% (n = 360,000); activation, % at 7.6 µM; CHO-K1 mHTR2A beta-arrestin complementation, luminescence; percent of 30 µM serotonin response;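 active means activation above a run cutoff, the mean activation of all tested compounds plus 3 SD, cut at about 14% in these data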
CXCR6 block: CXCR6 (human) receptor inhibition | O00574 | CHO-K1 PathHunter CXCR6 beta-arrestin, luminescence | inhibition, % at 20 µM | actives 0.36% (n = 360,000) | AID 602244; in the data active means inhibition above about 34%, passing the limit was not always enough;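 further: antagonist mode with CXCL16 agonist at 10 nM final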
EBI2 block: EBI2 (human) antagonism; P32249; EBI2 beta-arrestin recruitment, luminescence, 7a,25-OHC stimulated; inhibition, % at 5 µM; actives 0.81% (n = 360,000); in the data active means inhibition above about 38%;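 further: enzyme fragment complementation signal reports receptor beta-arrestin coupling in cells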
Target sequence (P32249 whole entry, looked up, the tested form may be a part): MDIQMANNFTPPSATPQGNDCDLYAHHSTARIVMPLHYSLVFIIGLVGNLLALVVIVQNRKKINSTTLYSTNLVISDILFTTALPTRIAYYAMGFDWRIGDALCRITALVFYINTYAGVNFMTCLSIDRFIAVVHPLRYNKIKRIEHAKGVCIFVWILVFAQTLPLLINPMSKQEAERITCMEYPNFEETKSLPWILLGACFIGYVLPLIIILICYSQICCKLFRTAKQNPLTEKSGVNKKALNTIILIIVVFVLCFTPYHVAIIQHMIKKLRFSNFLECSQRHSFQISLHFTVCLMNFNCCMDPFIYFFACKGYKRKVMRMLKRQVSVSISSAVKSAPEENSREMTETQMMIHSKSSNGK
APJ antagonist: APJ receptor antagonism. P35414. CHO-K1 APJ beta-arrestin complementation, luminescence. inhibition, % at 20 µM. actives 0.32% (n = 330,000);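 active means inhibition above about 40% at 20 µM, limit read from the data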;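 further: cells challenged with 10 nM apelin-13 agonist together with compound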
APJ agonist: activates the human apelin receptor APJ. P35414. CHO-K1 APJ PathHunter beta-arrestin, luminescence; 0% DMSO wells, 100% apelin. activation, % at 20 µM. actives 0.11% (n = 330,000). AID 2520;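 active means activation more than six SD over the plate average, tested at 20 µM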
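Assay system: CHO-K1 APJ beta-arrestin complementation cell line / Compound: single test compound dose, 20 µM final, 1% DMSO / Times: overnight seeding, 90 min compound at 25 °C, 1 h detection / Technique: beta-gal luminescence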
EBI2 antag conf: confirmation of human EBI2 receptor antagonists | shares compounds with EBI2 block | EBI2 beta-arrestin luminescence, 7a,25-OHC antagonism | inhibition, % at 5 µM | actives 29% (n = 2,400) | AID 651997;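 active means inhibition of at least 50%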
EBI2 agonist: EBI2 agonism counter-screen; activation, % at 5 µM; EBI2-expressing cells, agonist mode, luminescence, 60 min; 0% vehicle, 100% 7α,25-dihydroxycholesterol control; 2,400 tested, under 10 active; shares compounds with EBI2 block;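 active means activation of at least 50%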
bGal cs: beta-galactosidase inhibition counter-screen. shares compounds with EBI2 block. purified beta-galactosidase, luminescent Galacton Star, 15 min. inhibition, % at 5 µM. actives 1% (n = 2,400). AID 652176;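 active means replicate-average signal at least 3 plate SD below neutral wells, shown as high inhibition, flagging enzyme-inhibiting false positives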;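 further: higher means stronger loss of beta-gal luminescence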
A number is an active result; – = inactive; · = not tested or not shown.

SMILES	CCR6 antag	m5-HT2A agonist	CXCR6 block	EBI2 block	APJ antagonist	APJ agonist	EBI2 antag conf	EBI2 agonist	bGal cs
COCCOC(=O)c1c(NC(=O)CN2c3ccccc3CC2C)sc(C(N)=O)c1C (configuration not stated)	–	–	–	65.4	–	–	–	–	–
Cc1ccc(N2CC(C(=O)Nc3ccccc3N3CCCC3)CC2=O)cc1 (configuration not stated)	–	–	–	–	–	–	·	·	·
CCOc1ccccc1N1CCN(C(=O)c2cc3cc(OC)ccc3[nH]2)CC1	–	–	–	52.4	–	–	–	–	–
O=C(Nc1ccccc1)c1ccc(CN2CCC(Cc3ccccc3)CC2)cc1	–	–	–	65	–	–	–	–	–
CN(C)c1ccc(C(=O)/C=C/c2ccc(Br)cc2)cc1	–	–	–	85.6	–	–	63.9	–	–
CC(=O)NN1C(=O)/C(=C\c2ccc(O)cc2)SC1=S	–	–	–	–	–	–	·	·	·
COc1cc(/C=C/C(=O)N2CCN(Cc3ccccc3)CC2)cc(OC)c1OC	–	–	–	60.9	–	–	–	–	–
C1=CC2=NC34CCCCC3CC3=C(CCCC3)N4C2=CC1=NC1CCCCC1 (configuration not stated)	–	–	–	–	–	–	·	·	·
CN(C)S(=O)(=O)n1cc(/C=C(\NC(=O)c2ccccc2F)C(=O)N2CCOCC2)c2ccccc21	–	–	–	–	–	–	·	·	·
COc1ccc(CCN2C(=O)c3ccccc3C2c2nnnn2-c2ccc3c(c2)OCCO3)cc1OC (configuration not stated)	·	–	–	–	·	·	·	·	·
Cc1ccc(S(=O)(=O)N2C(=O)CCC2C(=O)O/N=C(\N)c2ccccc2)cc1 (configuration not stated)	–	–	–	–	–	–	·	·	·
CCNc1nc(NCC)nc(C(=O)Nc2ccccc2)n1	–	–	–	–	–	–	·	·	·
COC(=O)c1ccc(CN2CCN(C(C)C)C(CCO)C2)cc1 (configuration not stated)	–	–	–	–	–	–	·	·	·
CCN(CC)CCCNC(=O)CSc1c2c(nc3cc(Cl)ccc13)CCCC2	–	–	–	–	–	–	·	·	·
Cc1ccc(CNC(=O)c2ccc(N3CCCC3=O)cc2)cc1	–	–	–	62.7	–	–	–	–	–
COCCN1C(=O)c2cc(C(=O)Nc3cccc(F)c3)ccc2C1Nc1cccc(F)c1 (configuration not stated)	–	–	–	75.2	–	–	–	–	–
COc1ccc(NC(=S)NC(NC(=O)c2cccc3ccccc23)C(Cl)(Cl)Cl)c([N+](=O)[O-])c1 (configuration not stated)	–	–	–	–	–	–	·	·	·
Cc1ccc(Nc2nnc(SCC3CCCCO3)s2)cc1 (configuration not stated)	–	–	–	59	–	–	–	–	–
CN(C(=O)c1ccc2nc(N)sc2c1)c1ccccc1	–	–	–	–	–	–	·	·	·
CC(C)c1ccc(S(=O)(=O)N2CCN(C(=O)c3cc(-c4ccccc4)n[nH]3)CC2)cc1	–	–	–	74.5	–	–	–	–	–
COc1ccc(NC(=S)NC(NC(=O)CCl)C(Cl)(Cl)Cl)c([N+](=O)[O-])c1 (configuration not stated)	–	–	–	–	–	–	·	·	·
O=C1CCN(Cc2ccccc2)C=C1c1ccc(C(F)(F)F)cc1	–	–	–	69	–	–	–	–	–
C=CCN1C(=O)CS/C1=C(\C#N)S(=O)(=O)c1ccc(C)cc1	–	–	–	–	–	–	·	·	·
Cc1ccc(-c2[nH]ncc2/C=N/n2c(COc3ccccc3)nc3ccccc3c2=O)cc1	–	–	–	–	–	–	·	·	·
CCOCCOC(=O)c1cccc2c1-c1ccccc1C2=O	–	–	–	–	–	–	·	·	·
Cc1ccccc1CSCCNC(=O)COc1ccc(Cl)cc1	–	–	–	55.0	–	–	–	–	–
CCOC(=O)C1=C(O)/C(=C/c2cc(OC)c(OC)c(OC)c2)SC1=Nc1ccc(OC)cc1	–	–	–	62.3	–	–	54.7	–	–

Bioassay records: PubChem BioAssay, several laboratories
